# In ChEMBL document CHEMBL1151920, “Synthesis and biological evaluation of penem inhibitors of bacterial signal peptidase” (Bioorg Med Chem Lett, 2009):
# Assays:
# Escherichia coli = experiment: Antibacterial activity against permeabilizing agent polymyxin B-treated Escherichia coli ATCC 25922 after 18 hrs by liquid dilution method; format: functional; conditions: ATCC 25922, 18 h
# In short: (§1)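 Broth microdilution MIC. Compounds 2-fold serially diluted in cation-adjusted Mueller–Hinton broth. Bacteria grown to 10^8 cfu/mL, then inoculated at a final 5 × 10^5 cells/mL. Incubated 37 °C, 18 h. MIC taken as the lowest concentration giving no visible growth. E. coli ATCC25922 was tested in the presence of polymyxin B as permeabilizing agent.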
# Staphylococcus aureus [1] = experiment: Antibacterial activity against Staphylococcus aureus 8325 after 18 hrs by liquid dilution method; format: functional; conditions: Staphylococcus aureus, 8325, 18 h; in short: as §1
# Staphylococcus aureus [2] = experiment: Antibacterial activity against methicillin-resistant Staphylococcus aureus USA300 after 18 hrs by liquid dilution method; format: functional; conditions: USA300, 18 h
# [3] = system: Staphylococcus epidermidis; experiment: Antibacterial activity against Staphylococcus epidermidis RP62A after 18 hrs by liquid dilution method; format: functional; in short: as §1
# Signal peptidase I = Signal peptidase I (Escherichia coli K-12, UniProt P00803); experiment: Inhibition of Escherichia coli signal peptidase
# Signal peptidase I, sequence (P00803 whole entry): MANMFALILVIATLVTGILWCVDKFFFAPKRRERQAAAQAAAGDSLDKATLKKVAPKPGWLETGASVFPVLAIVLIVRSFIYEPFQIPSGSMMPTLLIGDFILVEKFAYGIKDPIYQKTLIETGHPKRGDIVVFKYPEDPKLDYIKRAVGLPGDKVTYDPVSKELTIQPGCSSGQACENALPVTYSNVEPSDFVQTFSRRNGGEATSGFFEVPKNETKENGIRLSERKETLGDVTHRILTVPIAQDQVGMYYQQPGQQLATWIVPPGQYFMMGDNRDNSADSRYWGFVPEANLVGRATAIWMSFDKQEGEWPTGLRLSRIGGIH
SMILES,MIC (Escherichia coli),MIC (Staphylococcus aureus [1]),MIC (Staphylococcus aureus [2]),MIC [3],IC50 (Signal peptidase I)
CC(C)C(=O)O[C@H](C)[C@H]1C(=O)N2C(C(=O)OCc3ccc([N+](=O)[O-])cc3)=CS[C@@H]12,> 200 µg/mL,> 200 µg/mL,> 200 µg/mL,50 µg/mL,
CC(C)NC(=O)O[C@H](C)[C@H]1C(=O)N2C(C(=O)OCc3ccc([N+](=O)[O-])cc3)=CS[C@@H]12,> 200 µg/mL,> 200 µg/mL,100 µg/mL,100 µg/mL,
CCC(=O)O[C@H](C)[C@H]1C(=O)N2C(C(=O)OCc3ccc([N+](=O)[O-])cc3)=CS[C@@H]12,> 200 µg/mL,> 200 µg/mL,> 200 µg/mL,100 µg/mL,
CC[C@H](C)[C@H](NC(C)=O)C(=O)O[C@H](C)[C@H]1C(=O)N2C(C(=O)OCc3ccc([N+](=O)[O-])cc3)=CS[C@@H]12,> 200 µg/mL,> 200 µg/mL,> 200 µg/mL,> 200 µg/mL,
CC(=O)N[C@@H](C)C(=O)O[C@H](C)[C@H]1C(=O)N2C(C(=O)OCc3ccc([N+](=O)[O-])cc3)=CS[C@@H]12,> 200 µg/mL,> 200 µg/mL,> 200 µg/mL,> 200 µg/mL,
COCCOCO[C@H](C)[C@H]1C(=O)N2C(C(=O)OCc3ccc([N+](=O)[O-])cc3)=CS[C@@H]12,> 200 µg/mL,200 µg/mL,> 200 µg/mL,100 µg/mL,
CC(=O)O[C@H](C)[C@H]1C(=O)N2C(C(=O)OCc3ccc([N+](=O)[O-])cc3)=CS[C@@H]12,> 200 µg/mL,> 200 µg/mL,> 200 µg/mL,100 µg/mL,
CCNC(=O)O[C@H](C)[C@H]1C(=O)N2C(C(=O)OCc3ccc([N+](=O)[O-])cc3)=CS[C@@H]12,> 200 µg/mL,> 200 µg/mL,100 µg/mL,100 µg/mL,
C[C@@H](O)[C@H]1C(=O)N2C(C(=O)OCc3ccc([N+](=O)[O-])cc3)=CS[C@@H]12,> 200 µg/mL,200 µg/mL,> 200 µg/mL,50 µg/mL,
COCO[C@H](C)[C@H]1C(=O)N2C(C(=O)OCc3ccc([N+](=O)[O-])cc3)=CS[C@@H]12,> 200 µg/mL,> 200 µg/mL,> 200 µg/mL,50 µg/mL,
CCOCO[C@H](C)[C@H]1C(=O)N2C(C(=O)OCc3ccc([N+](=O)[O-])cc3)=CS[C@@H]12,> 200 µg/mL,> 200 µg/mL,> 200 µg/mL,50 µg/mL,
C[C@@H](O)[C@H]1C(=O)N2C(C(=O)O)=CS[C@@H]12,,,,,180 nM
CC(=O)NCC(=O)O[C@H](C)[C@H]1C(=O)N2C(C(=O)OCc3ccc([N+](=O)[O-])cc3)=CS[C@@H]12,> 200 µg/mL,> 200 µg/mL,> 200 µg/mL,> 200 µg/mL,
CCCC(=O)O[C@H](C)[C@H]1C(=O)N2C(C(=O)OCc3ccc([N+](=O)[O-])cc3)=CS[C@@H]12,> 200 µg/mL,> 200 µg/mL,> 200 µg/mL,100 µg/mL,
CC(=O)N[C@H](C(=O)O[C@H](C)[C@H]1C(=O)N2C(C(=O)OCc3ccc([N+](=O)[O-])cc3)=CS[C@@H]12)C(C)C,> 200 µg/mL,> 200 µg/mL,> 200 µg/mL,> 200 µg/mL,
CC(C)CC(=O)O[C@H](C)[C@H]1C(=O)N2C(C(=O)OCc3ccc([N+](=O)[O-])cc3)=CS[C@@H]12,> 200 µg/mL,> 200 µg/mL,> 200 µg/mL,100 µg/mL,
